Results from ChEMBL document CHEMBL1681705, “Optimisation of ITK inhibitors through successive iterative design cycles” (Bioorg Med Chem Lett, 2011).

How the values were obtained:
[1] = target: Protein kinase C theta type (Homo sapiens) (UniProt Q04759); assay: Inhibition of PKCtheta at 0.1 uM; values are per cent of control
[2] = target: Serine/threonine-protein kinase N2 (Homo sapiens) (UniProt Q16513); assay: Inhibition of PRK2 at 0.1 uM; values are per cent of control
[3] = target: T1, Interleukin-1 receptor-associated kinase 4 (Homo sapiens) (UniProt Q9NWZ3); assay: Inhibition of IRAK4 at 0.1 uM; values are per cent of control
T1 sequence (whole entry): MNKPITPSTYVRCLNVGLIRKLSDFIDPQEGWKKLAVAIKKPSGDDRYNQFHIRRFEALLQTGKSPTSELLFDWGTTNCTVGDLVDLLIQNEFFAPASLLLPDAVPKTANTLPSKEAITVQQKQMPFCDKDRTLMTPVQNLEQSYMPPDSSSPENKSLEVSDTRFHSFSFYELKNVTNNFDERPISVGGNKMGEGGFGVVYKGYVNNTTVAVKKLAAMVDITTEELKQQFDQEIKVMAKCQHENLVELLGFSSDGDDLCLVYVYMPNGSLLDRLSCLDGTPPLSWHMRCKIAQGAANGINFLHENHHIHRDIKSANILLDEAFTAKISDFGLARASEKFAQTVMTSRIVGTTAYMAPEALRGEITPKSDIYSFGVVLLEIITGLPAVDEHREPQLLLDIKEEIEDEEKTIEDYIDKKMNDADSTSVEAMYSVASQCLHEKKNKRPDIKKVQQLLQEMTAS

[4] = target: Serine/threonine-protein kinase MARK1 (Homo sapiens) (UniProt Q9P0L2); assay: Inhibition of MARK1 at 1 uM; values are per cent of control
Serine/threonine-protein kinase MARK1 (Homo sapiens), sequence (Q9P0L2 whole entry, looked up): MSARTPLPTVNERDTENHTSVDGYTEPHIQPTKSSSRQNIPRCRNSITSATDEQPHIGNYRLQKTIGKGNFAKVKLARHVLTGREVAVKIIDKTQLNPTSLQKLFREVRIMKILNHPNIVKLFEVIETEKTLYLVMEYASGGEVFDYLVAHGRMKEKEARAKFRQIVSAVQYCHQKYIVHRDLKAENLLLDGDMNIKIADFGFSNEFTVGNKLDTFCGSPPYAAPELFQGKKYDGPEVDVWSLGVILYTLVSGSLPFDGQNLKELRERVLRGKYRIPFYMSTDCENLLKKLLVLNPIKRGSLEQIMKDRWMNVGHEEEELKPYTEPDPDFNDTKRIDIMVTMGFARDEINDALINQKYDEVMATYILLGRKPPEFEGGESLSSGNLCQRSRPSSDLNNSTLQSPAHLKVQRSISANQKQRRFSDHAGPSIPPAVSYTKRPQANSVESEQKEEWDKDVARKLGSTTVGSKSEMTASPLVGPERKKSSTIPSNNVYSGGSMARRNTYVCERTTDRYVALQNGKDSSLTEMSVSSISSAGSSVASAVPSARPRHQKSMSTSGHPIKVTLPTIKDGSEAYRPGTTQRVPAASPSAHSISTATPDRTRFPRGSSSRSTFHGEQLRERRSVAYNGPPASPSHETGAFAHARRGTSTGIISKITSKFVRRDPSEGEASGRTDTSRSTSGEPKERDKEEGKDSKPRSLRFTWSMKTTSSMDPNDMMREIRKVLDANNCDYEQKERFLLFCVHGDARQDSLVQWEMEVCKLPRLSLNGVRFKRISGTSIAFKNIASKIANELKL

[5] = target: T2, Protein kinase C epsilon type (Homo sapiens) (UniProt Q02156); assay: Inhibition of PKCepsilon at 0.1 uM; values are per cent of control
T2 sequence (whole entry): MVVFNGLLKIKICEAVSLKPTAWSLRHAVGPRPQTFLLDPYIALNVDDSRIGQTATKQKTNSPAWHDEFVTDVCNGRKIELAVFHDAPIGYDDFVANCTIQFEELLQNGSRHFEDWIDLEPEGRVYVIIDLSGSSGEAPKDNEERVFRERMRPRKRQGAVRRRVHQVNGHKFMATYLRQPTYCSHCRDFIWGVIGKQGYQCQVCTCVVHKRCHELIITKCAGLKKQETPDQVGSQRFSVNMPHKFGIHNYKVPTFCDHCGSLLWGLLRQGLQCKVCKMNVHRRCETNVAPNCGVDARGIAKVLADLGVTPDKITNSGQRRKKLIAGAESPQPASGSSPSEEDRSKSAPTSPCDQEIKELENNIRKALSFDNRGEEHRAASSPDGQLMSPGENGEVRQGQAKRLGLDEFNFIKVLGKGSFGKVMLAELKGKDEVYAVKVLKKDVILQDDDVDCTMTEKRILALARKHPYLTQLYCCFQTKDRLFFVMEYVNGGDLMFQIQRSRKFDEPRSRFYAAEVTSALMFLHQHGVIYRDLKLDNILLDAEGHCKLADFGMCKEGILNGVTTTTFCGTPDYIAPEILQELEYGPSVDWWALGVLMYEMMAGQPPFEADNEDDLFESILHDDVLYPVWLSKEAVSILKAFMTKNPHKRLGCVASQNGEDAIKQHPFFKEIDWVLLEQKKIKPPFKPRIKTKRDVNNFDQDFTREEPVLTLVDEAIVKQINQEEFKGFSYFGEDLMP

[6] = target: Ephrin type-A receptor 4 (Homo sapiens) (UniProt P54764); assay: Inhibition of EphA4 at 1 uM; values are per cent of control
Ephrin type-A receptor 4 (Homo sapiens), sequence (P54764 whole entry): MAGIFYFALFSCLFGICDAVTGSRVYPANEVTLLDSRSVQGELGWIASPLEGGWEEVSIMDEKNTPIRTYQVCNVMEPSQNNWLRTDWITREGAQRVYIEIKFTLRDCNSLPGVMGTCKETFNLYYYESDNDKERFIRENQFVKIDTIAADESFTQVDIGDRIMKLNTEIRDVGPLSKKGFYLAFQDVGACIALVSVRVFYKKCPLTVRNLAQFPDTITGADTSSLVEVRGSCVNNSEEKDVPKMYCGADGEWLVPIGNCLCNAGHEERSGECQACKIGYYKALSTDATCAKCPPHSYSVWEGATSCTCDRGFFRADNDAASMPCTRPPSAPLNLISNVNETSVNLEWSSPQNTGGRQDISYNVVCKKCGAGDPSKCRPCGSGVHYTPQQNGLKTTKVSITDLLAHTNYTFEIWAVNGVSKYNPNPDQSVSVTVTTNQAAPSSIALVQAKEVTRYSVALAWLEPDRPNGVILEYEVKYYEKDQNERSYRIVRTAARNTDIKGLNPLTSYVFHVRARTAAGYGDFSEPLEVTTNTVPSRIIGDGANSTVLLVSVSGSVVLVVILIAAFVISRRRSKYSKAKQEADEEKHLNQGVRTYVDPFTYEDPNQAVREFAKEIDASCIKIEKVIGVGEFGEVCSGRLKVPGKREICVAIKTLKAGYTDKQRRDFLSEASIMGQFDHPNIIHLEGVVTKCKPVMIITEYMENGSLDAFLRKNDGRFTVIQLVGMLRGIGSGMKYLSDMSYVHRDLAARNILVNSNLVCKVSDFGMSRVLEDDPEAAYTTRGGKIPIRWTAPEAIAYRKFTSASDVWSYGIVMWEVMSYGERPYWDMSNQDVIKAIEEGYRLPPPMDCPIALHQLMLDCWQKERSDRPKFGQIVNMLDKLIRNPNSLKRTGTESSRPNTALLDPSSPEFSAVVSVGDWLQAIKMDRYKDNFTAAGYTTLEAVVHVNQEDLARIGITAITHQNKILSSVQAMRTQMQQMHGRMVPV

[7] = target: Epidermal growth factor receptor (Homo sapiens) (UniProt P00533); assay: Inhibition of EGFR at 0.1 uM; values are per cent of control
Epidermal growth factor receptor (Homo sapiens), sequence (P00533 whole entry): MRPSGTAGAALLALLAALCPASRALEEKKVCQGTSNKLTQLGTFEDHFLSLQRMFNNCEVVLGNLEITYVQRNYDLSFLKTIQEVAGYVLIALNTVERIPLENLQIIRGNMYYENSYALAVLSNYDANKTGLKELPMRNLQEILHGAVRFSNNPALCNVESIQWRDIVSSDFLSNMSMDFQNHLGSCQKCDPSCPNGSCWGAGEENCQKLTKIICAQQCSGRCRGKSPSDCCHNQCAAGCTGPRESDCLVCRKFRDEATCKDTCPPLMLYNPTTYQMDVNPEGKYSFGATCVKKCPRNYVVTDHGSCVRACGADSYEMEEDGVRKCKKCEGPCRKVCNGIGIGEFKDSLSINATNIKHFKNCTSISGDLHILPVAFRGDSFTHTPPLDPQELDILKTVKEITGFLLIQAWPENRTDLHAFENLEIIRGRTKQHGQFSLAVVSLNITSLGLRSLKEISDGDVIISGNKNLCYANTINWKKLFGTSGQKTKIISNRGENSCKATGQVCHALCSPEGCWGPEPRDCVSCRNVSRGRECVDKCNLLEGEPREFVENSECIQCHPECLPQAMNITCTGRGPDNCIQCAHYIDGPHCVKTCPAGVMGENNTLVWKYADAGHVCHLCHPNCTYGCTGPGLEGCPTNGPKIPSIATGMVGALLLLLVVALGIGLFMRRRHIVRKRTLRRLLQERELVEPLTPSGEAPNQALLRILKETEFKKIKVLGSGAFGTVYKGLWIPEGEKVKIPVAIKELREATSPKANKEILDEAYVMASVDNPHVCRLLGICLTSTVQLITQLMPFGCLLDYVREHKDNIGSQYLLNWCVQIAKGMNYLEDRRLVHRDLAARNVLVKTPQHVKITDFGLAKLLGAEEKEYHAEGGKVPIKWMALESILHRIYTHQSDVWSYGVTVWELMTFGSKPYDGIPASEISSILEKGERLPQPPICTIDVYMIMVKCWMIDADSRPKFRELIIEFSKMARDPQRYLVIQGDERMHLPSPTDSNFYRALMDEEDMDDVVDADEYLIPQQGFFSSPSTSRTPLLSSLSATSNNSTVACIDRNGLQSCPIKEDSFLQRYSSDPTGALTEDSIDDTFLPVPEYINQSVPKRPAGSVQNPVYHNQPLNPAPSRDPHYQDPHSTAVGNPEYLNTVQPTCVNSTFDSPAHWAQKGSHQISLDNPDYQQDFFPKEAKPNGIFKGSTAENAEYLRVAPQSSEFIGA

[8] = target: T3, Tyrosine-protein kinase JAK3 (Homo sapiens) (UniProt P52333); assay: Inhibition of JAK3 at 1 uM
T3 sequence (whole entry): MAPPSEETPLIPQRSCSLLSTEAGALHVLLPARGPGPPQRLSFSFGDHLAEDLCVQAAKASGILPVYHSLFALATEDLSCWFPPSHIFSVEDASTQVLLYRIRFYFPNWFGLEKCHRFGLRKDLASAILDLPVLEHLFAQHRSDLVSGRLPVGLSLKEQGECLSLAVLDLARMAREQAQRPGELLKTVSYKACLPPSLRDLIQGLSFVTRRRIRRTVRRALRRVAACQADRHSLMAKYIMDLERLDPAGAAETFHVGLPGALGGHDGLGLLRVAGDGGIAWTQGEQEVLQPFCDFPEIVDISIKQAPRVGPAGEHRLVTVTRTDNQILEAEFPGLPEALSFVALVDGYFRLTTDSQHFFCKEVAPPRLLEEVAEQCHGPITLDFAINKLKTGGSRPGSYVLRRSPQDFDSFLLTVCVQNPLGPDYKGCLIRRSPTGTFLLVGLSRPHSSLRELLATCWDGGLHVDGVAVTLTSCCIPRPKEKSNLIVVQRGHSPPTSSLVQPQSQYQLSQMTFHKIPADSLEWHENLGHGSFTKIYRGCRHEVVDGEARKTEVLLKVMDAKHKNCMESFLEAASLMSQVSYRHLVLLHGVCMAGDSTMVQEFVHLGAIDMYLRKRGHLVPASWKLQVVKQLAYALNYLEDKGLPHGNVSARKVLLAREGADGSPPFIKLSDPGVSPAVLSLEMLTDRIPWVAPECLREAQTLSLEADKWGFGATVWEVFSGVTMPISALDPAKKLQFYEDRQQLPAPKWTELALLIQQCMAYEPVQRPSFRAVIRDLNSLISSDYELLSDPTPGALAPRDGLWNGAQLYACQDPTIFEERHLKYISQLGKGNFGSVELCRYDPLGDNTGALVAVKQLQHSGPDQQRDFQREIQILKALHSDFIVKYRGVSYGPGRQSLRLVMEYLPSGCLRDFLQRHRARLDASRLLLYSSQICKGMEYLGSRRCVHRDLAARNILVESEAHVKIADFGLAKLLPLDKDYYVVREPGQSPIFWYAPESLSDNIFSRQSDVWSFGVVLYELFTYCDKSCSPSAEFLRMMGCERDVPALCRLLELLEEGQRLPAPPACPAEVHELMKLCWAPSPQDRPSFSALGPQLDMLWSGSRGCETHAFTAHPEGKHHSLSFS
Summary of the method: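 Each selected inhibitor was tested at two concentrations, 0.1 and 1.0 micromolar. Values are reported as inhibition at each concentration.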

[9] = target: Serine/threonine-protein kinase pim-1 (Homo sapiens) (UniProt P11309); assay: Inhibition of Pim-1 at 1 uM; values are per cent of control
Serine/threonine-protein kinase pim-1 (Homo sapiens), sequence (P11309 whole entry, looked up): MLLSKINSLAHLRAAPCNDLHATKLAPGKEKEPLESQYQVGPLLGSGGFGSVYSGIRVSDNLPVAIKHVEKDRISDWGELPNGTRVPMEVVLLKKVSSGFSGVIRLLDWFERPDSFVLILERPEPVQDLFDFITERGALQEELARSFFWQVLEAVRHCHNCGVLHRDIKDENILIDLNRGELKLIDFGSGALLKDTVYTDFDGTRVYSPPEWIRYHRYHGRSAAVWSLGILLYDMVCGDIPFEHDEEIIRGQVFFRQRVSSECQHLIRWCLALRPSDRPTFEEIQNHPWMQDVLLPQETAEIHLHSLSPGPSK

Serine/threonine-protein kinase N2 (Homo sapiens), sequence (Q16513 whole entry, looked up): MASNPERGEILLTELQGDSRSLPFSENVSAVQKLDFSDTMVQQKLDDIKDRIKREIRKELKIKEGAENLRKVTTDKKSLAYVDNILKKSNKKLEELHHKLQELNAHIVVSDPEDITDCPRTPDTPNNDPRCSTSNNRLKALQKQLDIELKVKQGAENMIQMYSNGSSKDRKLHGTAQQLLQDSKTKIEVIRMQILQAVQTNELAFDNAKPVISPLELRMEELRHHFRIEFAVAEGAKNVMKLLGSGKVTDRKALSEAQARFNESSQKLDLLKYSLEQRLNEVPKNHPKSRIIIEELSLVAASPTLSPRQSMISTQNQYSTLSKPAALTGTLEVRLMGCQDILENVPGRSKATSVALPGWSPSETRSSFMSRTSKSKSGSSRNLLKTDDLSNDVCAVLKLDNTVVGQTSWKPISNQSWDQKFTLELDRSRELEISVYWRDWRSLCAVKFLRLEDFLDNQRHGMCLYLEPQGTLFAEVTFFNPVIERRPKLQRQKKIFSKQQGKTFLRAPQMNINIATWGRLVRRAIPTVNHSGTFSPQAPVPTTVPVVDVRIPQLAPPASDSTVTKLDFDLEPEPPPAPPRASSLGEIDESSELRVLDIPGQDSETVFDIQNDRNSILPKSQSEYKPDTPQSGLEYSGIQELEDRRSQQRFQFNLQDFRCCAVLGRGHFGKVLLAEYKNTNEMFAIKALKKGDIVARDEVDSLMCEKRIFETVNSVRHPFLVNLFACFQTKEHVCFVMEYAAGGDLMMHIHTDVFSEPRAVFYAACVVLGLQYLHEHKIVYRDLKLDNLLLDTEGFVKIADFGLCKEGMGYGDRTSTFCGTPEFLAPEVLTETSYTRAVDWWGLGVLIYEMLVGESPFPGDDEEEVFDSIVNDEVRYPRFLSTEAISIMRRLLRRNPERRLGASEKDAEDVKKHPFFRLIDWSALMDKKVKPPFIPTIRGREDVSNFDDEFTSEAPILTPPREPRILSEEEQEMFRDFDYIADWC
Protein kinase C theta type (Homo sapiens), sequence (Q04759 whole entry, looked up): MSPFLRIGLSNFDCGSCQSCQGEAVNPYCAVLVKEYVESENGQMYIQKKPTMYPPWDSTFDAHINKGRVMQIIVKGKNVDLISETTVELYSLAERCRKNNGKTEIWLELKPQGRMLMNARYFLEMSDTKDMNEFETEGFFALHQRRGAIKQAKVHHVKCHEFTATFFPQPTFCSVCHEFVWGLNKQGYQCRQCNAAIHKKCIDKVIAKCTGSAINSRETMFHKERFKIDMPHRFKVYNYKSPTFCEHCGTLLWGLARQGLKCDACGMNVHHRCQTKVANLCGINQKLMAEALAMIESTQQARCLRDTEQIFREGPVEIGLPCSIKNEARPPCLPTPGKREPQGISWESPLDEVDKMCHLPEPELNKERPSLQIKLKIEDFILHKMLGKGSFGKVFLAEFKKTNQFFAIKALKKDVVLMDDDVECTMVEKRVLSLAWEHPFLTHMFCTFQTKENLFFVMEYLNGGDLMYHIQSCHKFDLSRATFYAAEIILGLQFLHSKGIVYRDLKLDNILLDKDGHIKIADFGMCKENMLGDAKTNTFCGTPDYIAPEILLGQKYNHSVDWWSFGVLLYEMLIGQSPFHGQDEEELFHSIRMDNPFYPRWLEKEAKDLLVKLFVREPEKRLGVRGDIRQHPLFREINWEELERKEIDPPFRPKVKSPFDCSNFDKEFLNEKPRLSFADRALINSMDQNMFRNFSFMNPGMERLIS

| Structure (SMILES) | residual activity [1] [%] | residual activity [2] [%] | residual activity [3] [%] | residual activity [4] [%] | residual activity [5] [%] | residual activity [6] [%] | residual activity [7] [%] | inhibition [8] [%] | residual activity [9] [%] |
| --- | --- | --- | --- | --- | --- | --- | --- | --- | --- |
| Cc1ccc2cc(-c3n[nH]c4ccc(NC5CCNC5)cc34)[nH]c2c1 (stereo not drawn) | 74 | 93 | 6 | 0 | 30 | 72 | 94 | 8 | 91 |
| Cc1ccc2cc(-c3n[nH]c4ccc(NC5CCN(Cc6ccccc6)CC5)cc34)[nH]c2c1 | 45 | 25 | 25 | 21 | 86 | 68 | 28 | 5 | 93 |
